First the molecules themselves.
B1: NELF-E aptamer (parent)
chain: CCCAACGACUGCCGAGCGAGAUUACGCUUGAGCGCCCCACUGAGGAUGCCCACGGGCGAUUGGGGCACGG

For orientation: Kd means a measure of binding affinity in units of concentration.

In the series the parent is B1. Briefly: HiTS-RAP. Conditions: with NELF-E (Drosophila). The procedure, abridged: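 Aptamer DNA templates carrying a T7 promoter and ter site were sequenced on an Illumina GAIIx flowcell, then transcribed in situ by T7 RNA polymerase and halted by GST-Tus (30 minutes, 37°C). Clusters were imaged after 30-minute room-temperature equilibration with NELF-E-mOrange at 0.064 to 1000 nM in HEPES binding buffer, and only the first binding curve was used. Intensities were normalised to sequencing intensity and averaged per sequence. Kd came from weighted Hill fits, keeping fits with variance below 1,000,000.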
Regarding CCCAACGACUGCCGAGCGUGAUUGCGCUUGAGCGCCCCACUGAGGAUGCCCACGGGCGAUUGGGGCACGG [A19U A24G], the Kd amounted to 5.61 nM.

In the case of CCCAACGACUGCCGAGCGAUAUUACGCUUGAGCGCCCCACUGAGGAUGCCCACGGGCGGUUGGGGCACGG [G20U A59G], the equilibrium dissociation constant (Kd) came to 19.9 nM.

For the variant CCCAACGACUGCCGAGCGUGAGUACGCUUGAGCGCCCCACUGAGGAUGCCCACGGGCGAUUGGGGCACGG [A19U U22G], the Kd turned out to be 6 nM.

CCCAACGACUGCCGAGCGGGAUUACGCUUGAGCGCCCCACUGAGGAUGCCCACGGGCGAUAGGGGCACGG [A19G U61A]: the Kd stood at 24.3 nM.

CCCAACGACUGCCGAGCGAUAGUACGCUUGAGCGCCCCACUGAGGAUGCCCACGGGCGAUUGGGGCACGG [G20U U22G]: the Kd stood at 6.52 nM.

As to CCCAACGACUGCCGAGCGAAAUUACGCUUGAGCGCCCCACGGAGGAUGCCCACGGGCGAUUGGGGCACGG [G20A U41G], the Kd is 5.24 nM.

For CCCAACGACUGCCGAGCGAUAUUACGCCUGAGCGCCCCACUGAGGAUGCCCACGGGCGAUUGGGGCACGG [G20U U28C], the Kd was determined as 9.17 nM.

On to CCCAACGACUGCCGAGCGAUAUUACGCUUGAGCGCCCCACGGAGGAUGCCCACGGGCGAUUGGGGCACGG [G20U U41G], for which the Kd came out at 6.33 nM.

As to CCCAACGACUGCCGAGCGUGAUUACGCUUGAGCGCCCCACUGAGGAUGCCCACGGGCGAUUGGGGCACGG [A19U], the Kd was found to be 5.02 nM.

With CCCAACGACUGCCGAGCGAUGUUACGCUUGAGCGCCCCACUGAGGAUGCCCACGGGCGAUUGGGGCACGG [G20U A21G], the Kd worked out at 5.12 nM.

In the case of CCCAACGACUGCCGAGCGAUAUUACGCUUGAGCGCCCCACUGAGGAUGCCCACAGGCGAUUGGGGCACGG [G20U G54A], the Kd was determined as 20.1 nM.

On to CCCAACGACUGCCGAGCGAAAUUACGCUGGAGCGCCCCACUGAGGAUGCCCACGGGCGAUUGGGGCACGG [G20A U29G], for which the Kd was found to be 4.98 nM.

For CCCAACGACUGCCGAGCGAGGUUACGCUUGAGCGCCCCACUGAGGAUGCCCACGGGCGAUUGGAGCACGG [A21G G64A], the dissociation constant Kd is 9.49 nM.

Take CCCAACGACUGCCGAGCGAUAUUACGCUUGAGCGCCCCACUGAGGAUGCCCACGGGCGAUUGGGUCACGG [G20U G65U]: the Kd is 7.46 nM.

As to CCCAACGACUGCCGAGCGAUAUUACGCUUGGGCGCCCCACUGAGGAUGCCCACGGGCGAUUGGGGCACGG [G20U A31G], the Kd stood at 8.41 nM.

As for CCCAACGACUGCCGAGCGAUAUGACGCUUGAGCGCCCCACUGAGGAUGCCCACGGGCGAUUGGGGCACGG [G20U U23G], the Kd was determined as 6.37 nM.

As for CCCAACGACUGCCGAGCGAGGUUGCGCUUGAGCGCCCCACUGAGGAUGCCCACGGGCGAUUGGGGCACGG [A21G A24G], the Kd was 6.42 nM.

In the case of CCCAACGACUGCCGAGCGAUAUUACGCUUGAGCGCCCCACUGAGGGUGCCCACGGGCGAUUGGGGCACGG [G20U A46G], the equilibrium dissociation constant (Kd) worked out at 47.1 nM.

In the case of CCCAACGACUGCCGAGCGUGUUUACGCUUGAGCGCCCCACUGAGGAUGCCCACGGGCGAUUGGGGCACGG [A19U A21U], the Kd was 6.8 nM.

As to CCCAACGACUGCCGAGCGAGGUUACGCUUGAGCGCCCCACUGAGGGUGCCCACGGGCGAUUGGGGCACGG [A21G A46G], the Kd worked out at 39.1 nM.

On to CCCAACGACUGCCGAGCGAAAGUACGCUUGAGCGCCCCACUGAGGAUGCCCACGGGCGAUUGGGGCACGG [G20A U22G], for which the Kd was determined as 5.27 nM.

As for CCCAACGACUGCCGAGCGAUAUUGCGCUUGAGCGCCCCACUGAGGAUGCCCACGGGCGAUUGGGGCACGG [G20U A24G], the Kd was 6.87 nM.

As to CCCAACGACUGCCGAGCGAGGUUACGCUUGAGCGCCCCACUGAGGAUGCCCACGGGCGUUUGGGGCACGG [A21G A59U], the dissociation constant (Kd) is 73 nM.

On to CCCAACGACUGCCGAGCGAGCUUACGCUUGAGCGCCCCACUGAGGAUGCCCACGGGCGAUUGGGGCACGG [A21C], for which the Kd was 5.33 nM.

CCCAACGACUGCCGAGCGAGGUUACGCUUGAGCGCCCCACUGAGGAUGCCCACGGGCGAUUGGGGCACGG [A21G]: the Kd worked out at 5.04 nM.

On to CCCAACGACUGCCGAGCGUGAUUACGCUUGAGCGCCCCACUGAGGAUGCCCUCGGGCGAUUGGGGCACGG [A19U A52U], for which the dissociation constant Kd turned out to be 22.1 nM.

As for CCCAACGACUGCCGAGCGACAUUACGCUUGAGCGCCCCACUGAGGAUGCCCACGGGCGAUUGGGGCACGG [G20C], the Kd was determined as 5.82 nM.

Take CCCAACGACUGCCGAGCGAAAUUACGCUUGAGCGCCCCACUGAGGAUGCCCACGGGCGAUUGGGGCACGG [G20A]: the Kd was 5.25 nM.

With CCCAACGACUGCCGAGCGAUAUUACGCUUGAGCGCCCCACUGAGGAUGCCCACGGGCGAUUGGGGCACGG [G20U], the equilibrium dissociation constant (Kd) is 6.04 nM.

With CCCAACGACUGCCGAGCGAUAUUACGCUUGAGCGCCCCACUGAGGAUGCCCACGGGCGAUUGGAGCACGG [G20U G64A], the Kd was determined as 9.36 nM.

As for CCCAACGACUGCCGAGCGAUAUUACGCUUGAGCGCCCCGCUGAGGAUGCCCACGGGCGAUUGGGGCACGG [G20U A39G], the Kd was 10.9 nM.

For CCCAACGACUGCCGAGCGAAAUGACGCUUGAGCGCCCCACUGAGGAUGCCCACGGGCGAUUGGGGCACGG [G20A U23G], the Kd stood at 5.94 nM.

Take CCCAACGACUGCCGAGCGUGAUUACGCUGGAGCGCCCCACUGAGGAUGCCCACGGGCGAUUGGGGCACGG [A19U U29G]: the Kd turned out to be 5.71 nM.

For the variant CCCAACGACUGCCGAGCGUGAUGACGCUUGAGCGCCCCACUGAGGAUGCCCACGGGCGAUUGGGGCACGG [A19U U23G], the dissociation constant Kd is 6.66 nM.

As to CCCAACGACUGCCGAGCGAAAUUGCGCUUGAGCGCCCCACUGAGGAUGCCCACGGGCGAUUGGGGCACGG [G20A A24G], the Kd stood at 6.46 nM.

On to CCCAACGACUGCCGAGCGAUAUUACGCUUGAGCGCCCCACUGAGGAUGCCCACGGGUGAUUGGGGCACGG [G20U C57U], for which the Kd stood at 7.84 nM.

As to CCCAACGACUGCCGAGCGAUAUUACGCUGGAGCGCCCCACUGAGGAUGCCCACGGGCGAUUGGGGCACGG [G20U U29G], the Kd came to 6.19 nM.

As to CCCAACGACUGCCGAGCGAAGUUACGCUUGAGCGCCCCACUGAGGAUGCCCACGGGCGAUUGGGGCACGG [G20A A21G], the Kd was 7.05 nM.

With CCCAACGACUGCCGAGCGUGAUUACGCUUGAGCGCCCCACGGAGGAUGCCCACGGGCGAUUGGGGCACGG [A19U U41G], the Kd amounted to 4.74 nM.

The values are drawn from the RNAGym collection of RNA variant scans (doi:10.1038/nmeth.2970).
